Shown are actives, neighbours in structure and some others; about 2.8% of the full set was active somewhere.
GASC-1 inh: blocks human GASC-1 demethylase activity; GST-JMJD2C(1-420) H3K9me3 demethylation, DELFIA europium; inhibition, % at 2.35 µM; hit rate 0.069% among 330,000;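 active = more than half of a compound's replicate wells show inhibition beyond 50%, single wells judged on their own value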;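 note: signal counts dimethyl H3K9 product captured on neutravidin plate; 0% = median of DMSO wells and 100% = 0.3 times that DMSO median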
Rtt109 Vps75: C. albicans Rtt109 histone acetyltransferase inhibition; purified Rtt109/Vps75, ThioGlo CoA-SH fluorescence, 4 h; hit rate 0.16% among 330,000; inhibition, % at 34.9 µM;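 active = inhibition of at least 50% in every replicate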
Target sequence (Q5AAJ8 whole entry, looked up): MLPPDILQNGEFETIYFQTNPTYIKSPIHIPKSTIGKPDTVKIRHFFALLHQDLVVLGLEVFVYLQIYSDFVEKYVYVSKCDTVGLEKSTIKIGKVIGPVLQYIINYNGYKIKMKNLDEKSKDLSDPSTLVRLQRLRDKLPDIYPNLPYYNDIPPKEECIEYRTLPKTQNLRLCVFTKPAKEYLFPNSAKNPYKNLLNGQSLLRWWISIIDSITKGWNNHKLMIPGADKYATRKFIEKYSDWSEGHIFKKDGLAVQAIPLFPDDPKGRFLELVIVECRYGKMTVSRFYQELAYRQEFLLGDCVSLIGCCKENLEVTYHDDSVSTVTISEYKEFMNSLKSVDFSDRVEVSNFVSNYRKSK
NR3A LBD binder: modulators (binders) of human NR3A ligand-binding domain; hit rate 2.5% among 340,000; NR3A LBD differential scanning fluorimetry, Tm shift; 0% = protein alone, 100% = glycine-bound protein; Tm shift relative to glycine control, % at 25 µM;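 active = melting temperature shift of at least 10% of the positive control shift, at one fixed dose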
T cell modulator: modulates CD8 T cell binding to vesicles | 2C CD8+ T cell-vesicle binding, flow cytometry; stronger effect = lower value | response (vesicle binding), % at 7 µM | hit rate 0.068% among 330,000 | AID 2052;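 active = response, share of CD8 T cells binding vesicles, and their 90th percentile fluorescence all below set limits, cut at about 80% in these data, passing the limit was not always enough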;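 note: values below 100% mean blocked vesicle binding to the CD8+ T cells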
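Benchmarks: naked versus QL9-loaded vesicles / Assay system: purified 2C TCR transgenic mouse naive CD8+ T cells / Technique: high-throughput flow cytometry with anti-B7-1 and anti-CD8 staining / Timing: Cell–vesicle co-incubation 1.5 h at 37 °C, staining 20 min on ice / Read-out: percent CD8+ FL2 mean versus row control / Probe or stimulus: QL9-loaded Drosophila micro-vesicles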
Numbers without * were called inactive; i = inactive; x = not tested or not shown.

SMILES	GASC-1 inh	Rtt109 Vps75	NR3A LBD binder	T cell modulator
Nc1cc2c(cc1Br)-c1ccccc1C2=NO	x	9.4	30.8*	x
COC(=O)c1ccc(CSc2nc3ccccc3c(=O)n2CC(C)C)o1	-7.5	-4.9	20.4*	156.7
COc1ccc(N2C(N)=NC(N)=NC23CCCC3)cc1	6.4	-11.6	1.0	251.0
O=C(C1CCCN(Cc2ccccc2[N+](=O)[O-])C1)N1CCCCC1 (stereo unspecified)	2.4	0.1	0.0	594.6
COc1cc(OC)cc(-c2oc(=O)c3cc(OC)c(OC)cc3c2C(F)(F)F)c1	-4.0	-3.4	-2.6	60.3*
Oc1ccc(-c2[nH]ncc2-c2ccc(Br)cc2)c(O)c1	0.3	4.0	7.4	190.9
O=C(CSc1nnc(SCc2ccc(Cl)cc2)s1)N/N=C/c1c[nH]c2ccccc12	-3.3	-0.1	23.8*	240.9
COc1ccc(NS(=O)(=O)c2ccc(OC)c(NC(=O)CCC3CCCC3)c2)cc1	-1.9	13.3	31.5*	296.5
CC(=O)NCc1ccc(C(=O)CSc2nnc(C3CC3)n2C2CC2)cc1	4.7	5.2	0.2	401.2
COCc1nnc(NC(=O)c2ccc(NC(C)=O)cc2)s1	3.3	-15.7	23.7*	407.1
Cc1ccc(CN2CCN(CC(=O)N=Nc3c(O)[nH]c4ccccc34)CC2)cc1	2.0	8.9	19.9*	340.7
CN(CC(=O)NC1CC(C)(C)NC(C)(C)C1)S(=O)(=O)c1ccc(Br)cc1	-10.3	6.2	13.1*	194.9
CC(C)(C=O)C1=CC(=O)c2ccccc2C1=O	5.3	-1.6	11.2*	787.9
CN(c1ccccc1)S(=O)(=O)c1ccc(Cl)c(C(=O)Nc2ccc(-c3nc4ccccc4[nH]3)cc2)c1	1.6	13.6	18.6*	193.8
Cc1cccc(NC(=S)NCCSc2ccc(Cl)cc2)c1	6.8	6.4	14.3*	398.5
CCN1C(=O)[C@@H]2[C@@H](c3ccc(-c4ccc(OC)cc4)c(OC)c3)N3CCCC[C@@]3(C(=O)OC)[C@@H]2C1=O	0.9	3.6	0.3	261.0
O=C(N/N=C/c1c[nH]c2ccccc12)c1ccccc1	-4.1	2.7	18.1*	245.6
O=C(O)c1ccc(N(Cc2ccccc2)S(=O)(=O)c2ccccc2)cc1	-13.6	10.9	2.2	255.8
CC1CCCCN1C(=O)CSc1nnc2c(n1)[nH]c1ccc(F)cc12 (stereo unspecified)	-5.5	-2.8	-3.7	402.3
O=C(Nc1ccc(Oc2ccc(Cl)cc2)c(Cl)c1)c1cc(I)cc(I)c1O	11.0	1.3	31.1*	198.1
O=C(NCC(=O)N1CCN(C(c2ccccc2)c2ccccc2)CC1)c1ccccc1F	-19.2	-1.7	-1.0	370.3
Cc1ccc(C(=O)N2[C@@H]3CN(C)C(=O)[C@@]2(Cc2ccccc2)[C@H]2C(=O)N(C)C(=O)[C@@H]32)cc1	x	-3.2	2.6	x
O=C(NN1CCOCC1)c1cc(-c2ccc(Br)cc2)nc2ccccc12	-0.5	-12.0	-3.0	96.3
O=C(NNC(=O)c1cc2cc(Br)ccc2oc1=O)c1ccc(O)cc1O	8.4	-0.1	16.8*	849.3
O=C(Nc1ccc(F)cc1Cl)c1ccc2c(=O)n3c(nc2c1)CCC3	-13.3	3.7	-2.1	237.9
SMILES	GASC-1 inh	Rtt109 Vps75	NR3A LBD binder	T cell modulator
CCC(=O)Nc1ccc(NC(=O)c2oc3ccccc3c2C)cc1	-10.4	-2.8	28.9*	304.8
COc1ccc(C(C2C(=O)CC(C)(C)CC2=O)C2C(=O)CC(C)(C)CC2=O)cc1COCC(F)(F)F	1.1	5.3	12.6*	192.1
CCC(CCC(=O)NNC(=O)Cc1ccc([N+](=O)[O-])cc1)C(=O)O (stereo unspecified)	-0.1	4.3	0.2	258.2
S=c1nc(NCc2cccc(Cl)c2)c2ccccc2[nH]1	-4.8	9.8	14.9*	308.5
O=C(N/N=C/c1c[nH]c2ccc(Br)cc12)c1ccccn1	-4.3	2.6	10.2*	439.4
CN(C)C(CNC(=O)c1cccc(S(=O)(=O)Nc2ccc(SC(F)F)cc2)c1)c1ccccc1 (stereo unspecified)	x	0.4	-1.1	x
Cc1scc(C(=O)N/N=C/c2ccc(OCC(C)C)cc2)c1C	9.4	3.3	7.7	285.3
COc1cc(CCc2ccccc2)c(C(=O)O)c(O)c1C/C=C(/C)CCC=C(C)C	x	10.9	10.0*	x
COc1cccc(C2C3=C(N=c4s/c(=C\c5cccc(O)c5)c(=O)n42)c2ccccc2CC3)c1OC (stereo unspecified)	-2.9	-3.3	31.1*	404.8
O=C1Nc2ccccc2C12OCCS2 (stereo unspecified)	8.0	x	x	0.0*
CC1CCC2(CC1)NC(=O)N(CC(=O)Nc1ccc3[nH]c(=O)[nH]c3c1)C2=O (stereo unspecified)	8.2	6.0	19.5*	331.3
CC(=O)Nc1cccc(NC(=O)Nc2ccc(C)c(Cl)c2)c1	0.1	-9.3	35.9*	i
Cc1cc(C)cc(NC(=O)C(OC(=O)c2cc[n+]([O-])cc2)c2ccccc2)c1 (stereo unspecified)	-0.8	-26.5	1.7	348.8
COc1ccc(NC(=S)/N=C(\N)Nc2nc(C)c3ccc(C)cc3n2)cc1	-1.9	0.0	6.6	496.2
COc1ccc(C2NC(=O)C(C#N)=C(S)N2c2ccccc2)cc1OC (stereo unspecified)	1.8	-5.9	-2.5	240.4
Oc1ccc(-c2[nH]ncc2-c2ccc(Cl)cc2)c(O)c1	-11.2	13.1	12.3*	389.8
Cc1ccc(NC(=O)CS(=O)CC(=O)Nc2cnc3ccccc3c2)cc1Cl (stereo unspecified)	3.6	-7.8	32.3*	520.4
CCOc1ccc(/C=N/NC(=O)c2cc(-c3cccn3C)n[nH]2)cc1	3.2	14.6	21.9*	223.1
CNC(=S)NCCc1ccc(OC)c(OC)c1	-2.7	-20.3	-0.3	219.3
N/C(=N/OC(=O)c1cccc([N+](=O)[O-])c1)c1cccc([N+](=O)[O-])c1	8.9	7.1	0.3	252.9
CCN(CC)c1ccc(/C=N/NC(=O)c2ccc3c(c2)OCCO3)cc1	0.6	-2.5	-1.7	x
COc1cccc(C=Nc2ccc(C)c(F)c2)c1O	-2.1	7.2	13.0*	282.9
CCOc1ccc2nc(N/C(N)=N/C(=S)Nc3ccc(C)c(C)c3)nc(C)c2c1	4.0	-11.9	20.1*	i
Oc1ccc(Nc2nc3ccccc3nc2Nc2ccc(O)cc2)cc1	-1.6	28.8	16.7*	132.4
Cc1ccc(C)c(NC(=S)NCCSc2ccc(Cl)cc2)c1	-9.7	-6.8	-5.0	548.1
COc1cc(/C=N/O)ccc1Oc1ccc([N+](=O)[O-])cc1[N+](=O)[O-]	5.1	1.6	-16.4	189.3
O=C(CSc1ncn(-c2ccccc2)n1)Nc1nc(-c2ccccc2)cs1	-9.0	-7.9	5.7	320.0

Bioassay records (PubChem)
